Assay results published in ChEMBL document CHEMBL4049451, “Exploring the Role of N6-Substituents in Potent Dual Acting 5'-C-Ethyltetrazolyladenosine Derivatives: Synthesis, Binding, Functional Assays, and Antinociceptive Effects in Mice ∇” (J Med Chem, 2017).
Activity calls are given as the source filed them. The calls are words filed in the database; no cut-off is given here.

How the values were obtained:
Mus musculus [1] = test: Antinociceptive activity in formalin induced nociceptive mouse model assessed as reduction in nociceptive behavior at 0.5 mg/kg, ip administered 10 mins prior to formalin induction measured up to 7 mins; assay type: functional, organism-based
How it was run: (§1)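 Mice, randomized, n = 8–10 per group; ip compound or vehicle (10% DMSO in 0.9% NaCl) 10 min before formalin (1.25% in saline, 30 μL) into dorsal hind paw. Lifting, licking, shaking, flinching timed every 5 min for 60 min; phase 1 0–7 min, phase 2 15–60 min; mean ± SEM.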

Mus musculus [2] = test: Antinociceptive activity in formalin induced nociceptive mouse model assessed as reduction in nociceptive behavior at 0.5 mg/kg, ip administered 10 mins prior to formalin induction measured for 15 to 60 mins; assay type: functional, organism-based; how it was run: as §1
Mus musculus [3] = test: Antinociceptive activity in formalin induced nociceptive mouse model assessed as reduction in nociceptive behavior at 1 mg/kg, ip administered 10 mins prior to formalin induction measured up to 7 mins in presence of adenosine A3 agonist 2Cl-IBMECA; assay type: functional, organism-based; how it was run: as §1
Mus musculus [4] = test: Antinociceptive activity in formalin induced nociceptive mouse model assessed as reduction in nociceptive behavior at 1 mg/kg, ip administered 10 mins prior to formalin induction measured for 15 to 60 mins in presence of adenosine A3 agonist 2Cl-IBMECA; assay type: functional, organism-based; how it was run: as §1
Adenosine receptor A3 [5] = biological target: T1, Adenosine receptor A3 (Rattus norvegicus, UniProt P28647); test: Displacement of [3H]NECA from recombinant rat adenosine A3 receptor expressed in CHO cell membranes after 3 hrs by microbeta scintillation counting
T1 sequence (P28647 whole entry): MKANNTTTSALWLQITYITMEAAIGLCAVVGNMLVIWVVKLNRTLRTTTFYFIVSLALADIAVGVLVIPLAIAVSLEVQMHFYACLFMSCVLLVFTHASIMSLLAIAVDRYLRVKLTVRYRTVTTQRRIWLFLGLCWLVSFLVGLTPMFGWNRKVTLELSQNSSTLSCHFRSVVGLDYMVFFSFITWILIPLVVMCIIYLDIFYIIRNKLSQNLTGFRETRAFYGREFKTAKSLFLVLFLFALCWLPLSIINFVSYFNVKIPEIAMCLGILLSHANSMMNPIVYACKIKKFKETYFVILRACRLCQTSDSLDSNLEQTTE
How it was run: (§2)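 CHO membranes with stable human A1, A2A, A3 or rat A3 (1000g then 100 000g spin, stored -80 °C). Competition: hA1 1 nM [3H]CCPA, nonspecific with 1 mM theophylline; hA2A 10 nM [3H]NECA; hA3 1 nM [3H]HEMADO; rA3 30 nM [3H]NECA; latter three nonspecific with 100 μM R-PIA.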

[6] = Selectivity ratio of Ki for recombinant rat adenosine A3 receptor expressed in CHO cell membranes to Ki for recombinant human adenosine A3 receptor expressed in CHO cell membranes; assay type: cell-based; how it was run: as §2
Adenosine receptor A1 [7] = biological target: T2, Adenosine receptor A1 (Homo sapiens, UniProt P30542); test: Agonist activity at recombinant human adenosine A1 receptor expressed in CHO cell membranes assessed as inhibition of forskolin-stimulated adenylyl cyclase activity after 10 mins in presence of [alpha-32P]ATP; assay type: functional, cell-based
T2 sequence (P30542 whole entry): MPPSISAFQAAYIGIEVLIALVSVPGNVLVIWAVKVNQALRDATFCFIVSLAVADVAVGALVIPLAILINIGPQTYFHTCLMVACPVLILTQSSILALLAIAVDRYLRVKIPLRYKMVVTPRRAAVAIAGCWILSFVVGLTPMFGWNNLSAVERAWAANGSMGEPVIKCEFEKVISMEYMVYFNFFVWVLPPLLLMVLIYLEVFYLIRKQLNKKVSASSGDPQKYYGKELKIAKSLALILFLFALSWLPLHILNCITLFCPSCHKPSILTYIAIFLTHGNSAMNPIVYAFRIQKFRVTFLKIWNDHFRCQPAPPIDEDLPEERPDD
How it was run: (§3)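 hA1 in CHO cell membranes (single high-speed spin, resuspended in 50 mM Tris/HCl pH 7.4, used immediately); agonist inhibition of forskolin-stimulated adenylyl cyclase; efficacy relative to CCPA as reference full agonist (100%). Geometric means with 95% confidence intervals, n = 3.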

Adenosine receptor A1 [8] = biological target: T2, Adenosine receptor A1; test: Displacement of [3H]CCPA from recombinant human adenosine A1 receptor expressed in CHO cell membranes after 3 hrs by microbeta scintillation counting; how it was run: as §2
Adenosine receptor A2a [9] = biological target: T3, Adenosine receptor A2a (Homo sapiens, UniProt P29274); test: Displacement of [3H]NECA from recombinant human adenosine A2A receptor expressed in CHO cell membranes after 3 hrs by microbeta scintillation counting; how it was run: as §2
Adenosine receptor A3 [10] = biological target: T4, Adenosine receptor A3 (Homo sapiens, UniProt P0DMS8); test: Displacement of [3H]HEMADO from recombinant human adenosine […] receptor expressed in CHO cell membranes after 3 hrs by microbeta scintillation counting; how it was run: as §2
T4 sequence (P0DMS8 whole entry): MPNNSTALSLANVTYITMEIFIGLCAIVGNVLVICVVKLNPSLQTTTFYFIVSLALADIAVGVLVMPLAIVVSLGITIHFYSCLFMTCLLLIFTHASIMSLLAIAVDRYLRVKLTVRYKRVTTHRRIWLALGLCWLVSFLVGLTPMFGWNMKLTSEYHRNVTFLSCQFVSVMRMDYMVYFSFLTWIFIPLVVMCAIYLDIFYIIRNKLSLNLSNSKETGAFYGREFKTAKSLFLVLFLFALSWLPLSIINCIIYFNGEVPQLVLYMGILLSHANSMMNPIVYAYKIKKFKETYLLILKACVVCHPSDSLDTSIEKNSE

Adenosine receptor A2a [11] = biological target: T3, Adenosine receptor A2a; test: Agonist activity at recombinant human adenosine A2A receptor expressed in CHO cell membranes assessed as stimulation of adenylyl cyclase activity by [alpha-32P]ATP assay; assay type: functional, cell-based
How it was run: (§4)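 hA2A or hA2B in CHO cell membranes (one high-speed spin, pellet in 50 mM Tris/HCl pH 7.4, used immediately); agonist stimulation of adenylyl cyclase gives EC50; partial agonism judged as efficacy against 100 μM NECA as full agonist. Geometric means, 95% confidence intervals, n = 3.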

Adenosine receptor A2b = biological target: T5, Adenosine receptor A2b (Homo sapiens, UniProt P29275); test: Agonist activity at recombinant human adenosine A2B receptor expressed in CHO cell membranes assessed as stimulation of adenylyl cyclase activity by [alpha-32P]ATP assay; assay type: functional, cell-based; how it was run: as §4
T5 sequence (P29275 whole entry): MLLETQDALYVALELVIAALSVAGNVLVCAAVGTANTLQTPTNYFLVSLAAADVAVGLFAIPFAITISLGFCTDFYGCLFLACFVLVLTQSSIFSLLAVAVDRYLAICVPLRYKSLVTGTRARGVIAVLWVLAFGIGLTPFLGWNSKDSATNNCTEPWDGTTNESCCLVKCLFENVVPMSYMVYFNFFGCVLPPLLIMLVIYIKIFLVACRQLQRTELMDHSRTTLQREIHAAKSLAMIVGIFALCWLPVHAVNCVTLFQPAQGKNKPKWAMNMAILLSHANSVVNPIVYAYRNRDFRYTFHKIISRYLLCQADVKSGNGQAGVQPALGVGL

[12] = biological target: T6, Adenosine receptor A2b (Homo sapiens) (UniProt P29275); test: Partial agonist activity at recombinant human adenosine A2B receptor expressed in CHO cell membranes assessed as stimulation of adenylyl cyclase activity by [alpha-32P]ATP assay relative to NECA; assay type: functional, cell-based; how it was run: as §4
T6 sequence (whole entry): T5 sequence (P29275 whole entry)

Adenosine receptor A3 [13] = biological target: T4, Adenosine receptor A3; test: Antagonist activity at recombinant human adenosine A3 receptor expressed in CHO cell membranes assessed as reversal of NECA-mediated inhibition of adenylyl cyclase activity after 10 mins by [alpha-32P]ATP assay; assay type: functional, cell-based
Homo sapiens [14] = species on record: Homo sapiens; test: Selectivity ratio of Ki for recombinant human adenosine A2A receptor expressed in CHO cell membranes to Ki for recombinant human adenosine A1 receptor expressed in CHO cell membranes; assay type: cell-based; how it was run: as §2
Homo sapiens [15] = species on record: Homo sapiens; test: Selectivity ratio of Ki for recombinant human adenosine A2A receptor expressed in CHO cell membranes to Ki for recombinant human adenosine A3 receptor expressed in CHO cell membranes; assay type: cell-based; how it was run: as §2
[16] = biological target: Adenosine receptors; A1 & A3 (Homo sapiens) (UniProt P30542+P0DMS8); test: Selectivity ratio of Ki for recombinant human adenosine A3 receptor expressed in CHO cell membranes to Ki for recombinant human adenosine A1 receptor expressed in CHO cell membranes; assay type: cell-based; how it was run: as §2
Mus musculus [17] = test: Antinociceptive activity in formalin induced nociceptive mouse model at 1 mg/kg, ip administered 10 mins prior to formalin induction measured up to 60 mins; assay type: functional, organism-based; how it was run: as §1
[18] = Lipophilicity, log P of the compound; assay type: physicochemical; details: octanol/water
[19] = biological target: T7, Adenosine receptor A1 (Homo sapiens) (UniProt P30542); test: Agonist activity at recombinant human adenosine A1 receptor expressed in CHO cell membranes assessed as inhibition of forskolin-stimulated adenylyl cyclase activity after 10 mins relative to CCPA; assay type: functional, cell-based; how it was run: as §3
T7 sequence (whole entry): T2 sequence (P30542 whole entry)

Adenosine receptor A2a [20] = biological target: T3, Adenosine receptor A2a; test: Agonist activity at recombinant human adenosine A2A receptor expressed in CHO cell membranes assessed as stimulation of adenylyl cyclase activity relative to NECA; assay type: functional, cell-based; how it was run: as §4

T3 sequence (P29274 whole entry): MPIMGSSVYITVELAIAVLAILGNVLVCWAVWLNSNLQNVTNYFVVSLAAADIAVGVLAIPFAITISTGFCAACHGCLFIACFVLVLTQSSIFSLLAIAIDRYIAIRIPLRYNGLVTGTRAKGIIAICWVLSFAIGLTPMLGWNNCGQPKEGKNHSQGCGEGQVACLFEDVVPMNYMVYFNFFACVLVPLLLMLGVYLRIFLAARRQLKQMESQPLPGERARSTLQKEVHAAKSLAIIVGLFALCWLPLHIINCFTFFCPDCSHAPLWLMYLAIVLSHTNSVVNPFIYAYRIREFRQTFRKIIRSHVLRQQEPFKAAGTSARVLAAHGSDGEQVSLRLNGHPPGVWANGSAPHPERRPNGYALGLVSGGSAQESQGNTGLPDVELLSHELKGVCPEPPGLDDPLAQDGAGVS

Row | Compound | Activity (Mus musculus [1]) | Activity (Mus musculus [2]) | Ki (Adenosine receptor A3 [5]) [nM] | Ratio Ki [6] | EC50 (Adenosine receptor A1 [7]) [nM] | Ki (Adenosine receptor A1 [8]) [nM] | Ki (Adenosine receptor A2a [9]) [nM] | Ki (Adenosine receptor A3 [10]) [nM] | EC50 (Adenosine receptor A2a [11]) [nM] | EC50 (Adenosine receptor A2b) [nM] | Activity [12] [%] | EC50 (Adenosine receptor A3 [13]) [nM] | Ratio Ki (Homo sapiens [14]) | Ratio Ki (Homo sapiens [15]) | Ratio Ki [16] | further results
1 | CNC(=O)[C@H]1O[C@@H](n2cnc3c(NCc4cccc(I)c4)nc(Cl)nc32)[C@H](O)[C@@H]1O | inactive | inactive | – | – | – | – | – | – | – | – | – | – | – | – | – | –
2 | O[C@@H]1[C@H](O)[C@@H](CCl)O[C@H]1n1cnc2c(NC3C[C@@H]4CC[C@@H]3C4)ncnc21 (mixture of isomers) | inactive | inactive | – | – | – | – | – | – | – | – | – | – | – | – | – | Activity (Mus musculus [3]): Active; Activity (Mus musculus [4]): Active
3 | CCn1nnc([C@H]2O[C@@H](n3cnc4c(NC5CC5)ncnc43)[C@H](O)[C@@H]2O)n1 | – | – | 66 | 76 | 7.66 | 0.864 | 146 | 0.875 | 21.6 | 222 | 86 | 5.4 | 170 | 168 | 1 | –
4 | CCn1nnc([C@H]2O[C@@H](n3cnc4c(NCc5cccc(I)c5)nc(Cl)nc43)[C@H](O)[C@@H]2O)n1 | – | – | 2.53 | – | – | – | – | – | – | – | – | – | – | – | – | Activity (Mus musculus [17]): inactive; logP [18]: 4.06
5 | CCn1nnc([C@H]2O[C@@H](n3cnc4c(NCc5cccc(F)c5)ncnc43)C(O)C2O)n1 (single isomer, unassigned) | – | – | 9.26 | 7.7 | 147 | 3.73 | 74 | 1.2 | 14.4 | 1100 | 86 | 12.5 | 20 | 62 | 0.32 | Efficacy [19]: > 90%; Efficacy (Adenosine receptor A2a [20]): > 90%
